OX1R antag-1: blocks the human orexin 1 receptor. inhibition, % at 5 µM. actives 0.43% (n = 330,000). O43613. CHO/OX1R cells, Fluo-8 calcium fluorescence, orexin A;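 active = inhibition above its plate's threshold, mean inhibition of all tested compounds on the plate plus 3 SD, cut at about 37% in these data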;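 note: 0% = orexin A challenge wells and 100% = SB-334867-A antagonist wells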
TAAR1 antag: antagonists of human TAAR1; Q96RJ0; CHO RD-HGA16 TAAR1, Fluo-8 calcium fluorescence, antagonist; inhibition, % at 3 µM; actives 1.5% (n = 360,000); AID 624466;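 active = inhibition above a per-plate cutoff, the mean inhibition of test compounds on that plate plus 3 SD, cut at about 49% in these data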;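 note: 0% = DMSO plus EC80 beta-PEA response and 100% = DMSO alone without agonist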
Target sequence (Q96RJ0 whole entry, looked up): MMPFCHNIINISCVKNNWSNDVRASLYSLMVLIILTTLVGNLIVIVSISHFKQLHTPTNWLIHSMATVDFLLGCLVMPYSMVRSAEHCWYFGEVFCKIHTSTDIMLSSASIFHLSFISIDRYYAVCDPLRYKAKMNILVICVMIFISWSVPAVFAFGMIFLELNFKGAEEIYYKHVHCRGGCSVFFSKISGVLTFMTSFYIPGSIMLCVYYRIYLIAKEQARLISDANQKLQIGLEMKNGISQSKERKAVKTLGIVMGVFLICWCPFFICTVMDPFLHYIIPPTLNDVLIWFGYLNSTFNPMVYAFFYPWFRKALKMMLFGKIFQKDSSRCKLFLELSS
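Assay system: RD-HGA16 CHO cells with stable hTAAR1 and Gα16 / Reagent: EC80 β-phenethylamine stimulus / Doses: 3 µM, single point / Timing: dye loading 75 min at 37 °C, then 30 min room temperature / Measured by: Fluo-8 intracellular calcium dye fluorescence, real-time kinetic reads / Controls: vehicle wells and EC80 agonist wells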
TAAR1 ag: human TAAR1 agonism | Q96RJ0 | CHO RD-HGA16 TAAR1, Fluo-8 calcium fluorescence; vehicle wells 0%, saturating PEA agonist 100% | activation, % at 3 µM | actives 0.99% (n = 360,000);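 active = activation above the mean activation of all test compounds in the run plus 3 SD, cut at about 38% in these data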
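test system = CHO RD-HGA16 cells carrying human TAAR1 plus Gα16 | schedule = 17-24 h seeding, 75 min 37 °C dye, 30 min RT | compound dosing = 3 µM single concentration | control set = DMSO and PEA EC100 | replicates = n 1 | signal = Fluo-8 fluorescence, 5 s baseline then 140 s kinetic read | measure = percent activation vs PEA EC100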
OX1R antag-2: antagonists of human orexin 1 receptor (OX1R); inhibition, % at 6.6 µM; actives 1.8% (n = 330,000); OX1R-expressing cells, FRET antagonist read-out; O43613; in the data active = inhibition mostly above about 38%, no sharp cut-off; inactive = mostly below about 40%;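 note: 0% = agonist challenge alone and 100% = reference antagonist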
CHO parental Ca: counter-screen: ATP calcium response change in parental CHO cells; parental CHO-K1, ATP-induced calcium, Fluo-8 fluorescence; inhibition, % at 5.6 µM; actives 0.63% (n = 330,000);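 active = inhibition above that plate's mean sample inhibition plus 3 SD, cut at about 26% in these data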;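 note: 0% = ATP-challenged DMSO wells and 100% = DMSO wells without ATP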
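Material: parental CHO cells / Compound: single nominal dose of 5.6 µM per compound / Signal: Fluo-8 fluorescence / Replicates: singlicate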
GPR7 antag: antagonists of human GPR7 (neuropeptides B/W receptor 1) | GPR7-expressing cells, fluorescence antagonist assay | inhibition, % at 4.4 µM | actives 1.1% (n = 290,000); in the data active = inhibition above about 16%, passing the limit was not always enough;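 note: cells stimulated with the agonist NPW; 0% = agonist with vehicle and 100% = vehicle without agonist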
Target sequence (P48145 whole entry, looked up): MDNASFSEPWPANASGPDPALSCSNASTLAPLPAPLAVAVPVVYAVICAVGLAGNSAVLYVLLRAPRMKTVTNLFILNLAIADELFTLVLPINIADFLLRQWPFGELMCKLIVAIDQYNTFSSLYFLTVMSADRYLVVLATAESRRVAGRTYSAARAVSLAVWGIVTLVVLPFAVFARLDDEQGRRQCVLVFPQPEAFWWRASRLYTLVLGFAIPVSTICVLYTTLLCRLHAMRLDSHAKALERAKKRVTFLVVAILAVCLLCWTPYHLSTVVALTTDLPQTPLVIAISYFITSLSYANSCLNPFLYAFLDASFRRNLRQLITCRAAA
TAAR1 nonsel count: counter-screen for TAAR1 antagonists: nonselective antagonists. inhibition, % at 3 µM. actives 77% (n = 2,400). AID 651780. counterscreen cell line, calcium fluorescence, antagonist mode. shares compounds with TAAR1 antag; in the data active = inhibition above about 22%;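 note: CHO-Ga16 host cells stimulated with ATP at an EC80 level; 0% = agonist EC80 plus vehicle and 100% = vehicle without agonist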
TAAR1 antag conf: human TAAR1 antagonism, confirmed; shares compounds with TAAR1 antag; TAAR1-expressing cells, fluorescence antagonist read-out; inhibition, % at 3 µM; actives 40% (n = 2,400); in the data active = inhibition above about 49%;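 note: CHO-Ga16 host cells challenged with agonist PEA near its EC80; 0% = agonist at EC80 plus vehicle and 100% = vehicle with no agonist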
Ga16 nonsel ag: counter-screen for TAAR1 antagonists: nonselective Ga16 agonists | shares compounds with TAAR1 antag | activation, % at 3 µM | actives 18% (n = 2,400) | Ga16-expressing cells, calcium fluorescence, agonist counterscreen | AID 651953; in the data active = activation above about 12%;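 note: 0% = vehicle wells and 100% = saturating stimulus response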
TAAR1 ag counter: activates human TAAR1 in antagonist counter-screen | actives 2% (n = 2,400) | hTAAR1 cell line, fluorescence activation, agonist mode | shares compounds with TAAR1 antag | activation, % at 3 µM; in the data active = activation above about 37%;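 note: CHO cells stably expressing TAAR1 with calcium dye readout; 0% = DMSO vehicle and 100% = full agonist response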
Active calls of the source: *; nt = no result shown. A selection: hits, their analogues and other compounds. The true share with any hit is near 4.5%.

SMILES	OX1R antag-1	TAAR1 antag	TAAR1 ag	OX1R antag-2	CHO parental Ca	GPR7 antag	TAAR1 nonsel count	TAAR1 antag conf	Ga16 nonsel ag	TAAR1 ag counter
CCN1C=C(Cc2cccs2)C2=C(C1)C(c1cccs1)C(C#N)=C(N)O2 (stereo not drawn)	-12	53*	26	31	-18	-11	20	38	6	9
Cc1nc2ccccc2c(=O)n1/N=C/c1ccc(C(C)C)cc1	-14	61*	4	-1	-6	-7	31*	43	2	-3
O=C(Nn1cnnc1)c1ccc([N+](=O)[O-])cc1Cl	-14	-27	2	16	-9	nt	nt	nt	nt	nt
CCC(=O)Nc1cccc(C2=NOC3(C2)C[C@H](C(N)=O)N(C(=O)Cc2ccc([N+](=O)[O-])cc2)C3)c1 (stereo partly drawn)	2	-7	7	22	0	nt	nt	nt	nt	nt
COc1cc(/C=N/n2cnnc2)ccc1OC(=O)c1ccncc1	-7	107*	2	3	-11	-8	6	4	1	-1
COC(=O)c1cccc(CN2C(=O)C(C)Sc3ccc(C(C)=O)cc32)c1 (stereo not drawn)	nt	41	1	nt	nt	nt	nt	nt	nt	nt
O=C(CC[C@H]1O[C@@H](n2cnc3c(NC(=O)c4ccccc4)ncnc32)[C@H](O)[C@@H]1O)NCCc1cc2ccccc2[nH]1	nt	-7	4	nt	nt	nt	nt	nt	nt	nt
Cc1cc(N)n2ncc(-c3ccccc3)c2n1	1	5	9	56	-8	-6	nt	nt	nt	nt
O=[N+]([O-])c1ccccc1Nc1cccc(F)c1	nt	-17	-3	nt	nt	nt	nt	nt	nt	nt
CCOC(=O)C(Cc1ccc(NC(C)=O)cc1)N1C(=O)c2ccccc2C1=O (stereo not drawn)	-15	58*	14	3	-12	nt	24*	46	9	8
CCN(Cc1ccccc1)c1ccc(/C=N/NC(=S)NC(C)C)cc1	-42	50*	2	13	-32	-6	3	11	3	9
O=C(N[C@H](Cc1ccccc1)C(=O)N1CCN(c2ncccn2)CC1)[C@H]1O[C@@H](n2ccc(=O)[nH]c2=O)[C@H](O)[C@@H]1O	nt	-12	0	nt	nt	nt	nt	nt	nt	nt
O=C(Nc1ccc(-c2cn3ccsc3n2)cc1)c1ccc(F)c(S(=O)(=O)N2CCOCC2)c1	1	91*	23	31	17	5	39*	75*	12*	7
CC(C)(C)c1cnnn1-c1ccc(NC(=O)c2ccc(Br)o2)cc1	-24	58*	7	17	-13	-14	12	16	2	-1
CCOc1ccccc1NC(=O)c1cc(-c2ccccn2)nc2ccccc12	-17	55*	26	16	-13	nt	21	46	9	7
O=C(Cc1c[nH]c2ccccc12)Nc1ccc(Nc2cccnc2)c(-c2ccc(Cl)c(Cl)c2)c1	nt	71*	11	nt	nt	nt	38*	56*	9	10
O=C1c2ccccc2/C(=C\c2ccc(O[C@@H]3CCCCO3)cc2)N1c1ccccc1	nt	34	4	nt	nt	nt	nt	nt	nt	nt
CCCCn1c2c(c(=N)c3c1CCC3)CCC2	-15	3	17	13	-10	9	nt	nt	nt	nt
CCCS(=O)(=O)NC(=O)C1(C)CCN(C(=O)c2snnc2C)C1 (stereo not drawn)	nt	1	0	nt	nt	nt	nt	nt	nt	nt
COc1cccc2oc3cc(C#CC4(O)CCCCC4)ccc3c(=O)c12	5	57*	22	47	-28	-7	22*	32	7	17
Cc1ccc(CNC(=O)CC2(CC3=NS(=O)(=O)c4ccccc4N3)CCCC2)cc1	-11	66*	12	13	-6	-5	32*	51*	11	19
Cc1ccc(S(=O)(=O)Nc2cccc(C(=O)N3CCN(c4ccccc4O)CC3)c2)cc1F	-25	61*	20	9	-1	nt	24*	42	9	10
Cn1c2ccccc2c(=O)c2ccc(C#CC3(O)CCCCC3)cc21	-2	71*	20	51	-13	-6	38*	55*	11	9
Cc1c(N=C2N=C(NC(=O)c3cccs3)c3ccccc32)c(=O)n(-c2ccccc2)n1C	-15	59*	18	20	-3	-17	42*	49*	18*	13
Cc1ccc(-c2nc(C(=O)NCC3CCCO3)cc3c2[nH]c2ccccc23)cc1 (stereo not drawn)	-15	76*	4	50*	-5	-11	35*	55*	5	1
SMILES	OX1R antag-1	TAAR1 antag	TAAR1 ag	OX1R antag-2	CHO parental Ca	GPR7 antag	TAAR1 nonsel count	TAAR1 antag conf	Ga16 nonsel ag	TAAR1 ag counter
Cc1cccc(C)c1NC(=O)CN(C)C(=O)C1CCN(c2ncnc3sc(C)c(C)c23)CC1	-29	2	5	11	-31	nt	nt	nt	nt	nt
Cn1c(SSc2ccc(-c3cccnc3)n2C)ccc1-c1cccnc1	nt	20	0	nt	nt	nt	nt	nt	nt	nt
CCOC(=O)C1CCN(C(=O)c2cc3cc4ccc(OC)cc4nc3o2)CC1	-18	4	1	13	-22	0	nt	nt	nt	nt
CCCc1cc(=O)[nH]c(SCc2cc(=O)oc3cc(C)c(C(C)C)cc23)n1	-2	103*	-3	6	-6	-2	16	1	3	5
CCc1ccccc1NC(=O)C1CC(c2ccc(OC)cc2)=NO1 (stereo not drawn)	-27	103*	-2	7	-13	-15	15	7	4	6
C=C(C)COc1ccc(-c2n[nH]c(C)c2Oc2ccccc2OC)c(O)c1	-6	52*	-2	18	-6	6	8	10	1	2
Cc1ccc2nc(-c3cccc(SC4CCCCC4)c3)c(NCc3ccccc3)n2c1	16	84*	8	11	-13	nt	37*	61*	4	8
CN1CCN(C(=O)C2Cc3c(-c4cccc(F)c4)ccnc3O2)CC1 (stereo not drawn)	nt	-14	1	nt	nt	nt	nt	nt	nt	nt
CC(=O)c1ccc(NC(=O)c2ccc(NC(=O)CCS(=O)(=O)c3cccs3)cc2)cc1	5	86*	16	15	9	2	40*	64*	15*	18
